This is an account of results in ChEMBL document CHEMBL1145784, “Three dimensional pharmacophore modeling of human CYP17 inhibitors. Potential agents for prostate cancer therapy” (J Med Chem, 2003).

Each structure is given as a SMILES string.

One test concerns the target T1, Steroid 17-alpha-hydroxylase/17,20 lyase (Homo sapiens, UniProt P05093).
T1 sequence (P05093 whole entry): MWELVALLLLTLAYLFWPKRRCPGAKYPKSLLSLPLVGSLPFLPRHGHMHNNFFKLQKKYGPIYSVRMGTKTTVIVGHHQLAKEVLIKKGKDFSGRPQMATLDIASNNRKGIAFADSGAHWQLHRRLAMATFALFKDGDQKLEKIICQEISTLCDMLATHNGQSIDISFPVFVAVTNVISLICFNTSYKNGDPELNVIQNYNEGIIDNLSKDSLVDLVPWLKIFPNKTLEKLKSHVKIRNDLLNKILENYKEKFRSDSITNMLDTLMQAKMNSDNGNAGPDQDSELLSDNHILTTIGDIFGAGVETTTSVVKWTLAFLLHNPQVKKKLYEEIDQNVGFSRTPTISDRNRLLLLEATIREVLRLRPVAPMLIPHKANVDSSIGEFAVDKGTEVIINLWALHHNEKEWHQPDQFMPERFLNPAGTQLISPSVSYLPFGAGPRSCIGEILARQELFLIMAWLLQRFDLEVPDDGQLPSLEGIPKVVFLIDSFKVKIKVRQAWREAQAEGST
Broadly, the Ki is a dissociation constant, usually derived from enzyme kinetics or from competition with a known ligand. A low value points to a stronger hold on the target. Regarding `c1ccc(-c2ccc(C(c3ccccc3)n3ccnc3)cc2)cc1` (centres undefined) [BIFONAZOLE], the Ki came out at 56.5 nM. This counts as double-digit nanomolar. Molecule `Clc1ccc(COC(Cn2ccnc2)c2ccc(Cl)cc2Cl)cc1` (centres undefined) [ECONAZOLE] gave a Ki of 325 nM. This Ki is about 5.8-fold higher than that of the molecule before. On the same count and under the same terms, the value for `Clc1ccc(COC(Cn2ccnc2)c2ccc(Cl)cc2Cl)c(Cl)c1` (centres undefined) [MICONAZOLE] was 243 nM; that for `Clc1ccc(C(Cn2ccnc2)OCc2ccsc2Cl)c(Cl)c1` (centres undefined) [TIOCONAZOLE] was 505 nM.

The target of a further test is T1, Steroid 17-alpha-hydroxylase/17,20 lyase. The test can be described thus: In vitro Cytochrome P450 17A1 inhibition in rapid acetic acid releasing assay (AARA) using intact P450c17-expressing Escherichia coli or P450c17-LNCaP cells as the enzyme source at 1 mM. In outline:
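Acetic acid releasing assay using intact P450c17-expressing E. coli or P450c17-LNCaP cells with [21-3H]-17α-hydroxypregnenolone as substrate. Activity was read as tritiated acetic acid formed from C-21 side-chain cleavage. Percent inhibition was recorded at a single inhibitor concentration of 1 mM.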
What is called inhibition is the percentage by which the read-out fell short of the control. `CS(=O)(=O)Nc1cc(Cc2cc(NS(C)(=O)=O)cc(C(F)(F)F)c2)cc(C(F)(F)F)c1` had an inhibition at 1000 µM of approximately 25%.

The next test has the same target. The test can be described thus: In vitro cytochrome P450 17A1 inhibition was assayed using the rapid acetic acid releasing assay (AARA), utilizing intact P450c17-expressing Escherichia coli or P450c17-LNCaP cells as the enzyme source. In outline: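 Enzyme source was intact E. coli expressing P450c17 or P450c17-LNCaP cells. Substrate was [21-3H]-17α-hydroxypregnenolone, and CYP17 activity was read as tritiated acetic acid released by C-21 side-chain cleavage. Each compound was tested at five or more concentrations, in triplicate. IC50 was taken directly from plots of % inhibition versus concentration and reported as the mean of triplicate experiments.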
The term IC50 denotes the concentration that gives 50% inhibition. High values mean weaker potency, low ones greater potency. In turn, `C/C(=N/O)C1=CC=C2[C@@H]3CCC4=CC(=O)CC[C@]4(C)[C@H]3CC[C@]12C` yielded an IC50 of 1700 nM. Same read-out and setting: the value for `C/C(=N/O)[C@@]1(O)CC[C@H]2[C@@H]3CC=C4C[C@@H](O)CC[C@]4(C)[C@H]3CC[C@@]21C` was 12000 nM; that for `C[C@]12CC[C@@H](O)CC1=CC[C@@H]1[C@@H]2CC[C@]2(C)C(=C/C=N/O)CC[C@@H]12` was 320 nM.

The molecule `C[C@]12CC[C@H](O)CC1=CCC1C2CC[C@@]2(C)C1CC[C@H]2c1ccncn1` (some centres undefined) had an IC50 of 225 nM.

For `C[C@]12CCC3C(CC=C4C[C@@H](O)CC[C@@]43C)C1C/C(=N\O)C2` (some centres undefined), the IC50 amounted to 628 nM. Still for that read-out and setting: the value for `C[C@]12CC[C@H](O)CC1=CCC1C2CC[C@]2(C)C(n3nccn3)=CCC12` (some centres undefined) was 3700 nM; that for `C[C@]12CCC(=O)C=C1CCC1C2CC[C@]2(C)C(n3cncn3)=CCC12` (some centres undefined) was 1200 nM. Still for that read-out and setting: the value for `C[C@]12CC[C@H](O)CC1=CCC1C2CC[C@]2(C)C(n3cnnn3)=CCC12` (some centres undefined) was 2600 nM. As to `C[C@]12CCC(=O)C=C1CCC1C2CC[C@]2(C)C(n3ccnc3)=CCC12` (some centres undefined), the IC50 was determined as 150 nM. On the same count and under the same terms, the value for `C[C@]12CC[C@H](O)CC1=CCC1C2CC[C@]2(C)C(n3cncn3)=CCC12` (some centres undefined) was 800 nM.

For the molecule `CC(=O)O[C@H]1CCC2C3C=CC4=CC(=O)C=C[C@]4(C)C3CC[C@@]21C` (some centres undefined), the IC50 is 660 nM.

Regarding `C=C1C[C@@]2(C)C(=CC1=O)CCC1C2CC[C@@]2(C)C1CC[C@]2(C)OC(C)=O` (some centres undefined), half-maximal inhibition (IC50) required 562 nM.

Turning to `C[C@]12CC[C@H](O)CC1=CCC1C2CC[C@]2(C)C(c3cncnc3)=CCC12` (some centres undefined), 500 nM corresponded to half-maximal inhibition (IC50). `C[C@]12CCC3C(CC=C4C[C@@H](O)CC[C@@]43C)C1CCC2C/C=N/O` (some centres undefined): the midpoint of inhibition, the IC50, lay at 450 nM. Still for that read-out and setting: the value for `C[C@]12CCC(=O)C=C1CCC1C2CC[C@]2(C)C(n3cnc4ccccc43)=CCC12` (some centres undefined) was 915 nM; that for `C[C@]12CCC(=O)C=C1CCC1C2CC[C@]2(C)C(n3ccnn3)=CCC12` (some centres undefined) was 387 nM; that for `C[C@]12CC[C@H](O)CC1=CCC1C2CC[C@]2(C)C(=N/N)/C(=N/O)CC12` (some centres undefined) was 5900 nM.

On to `C[C@]12CC[C@H](O)CC1=CCC1C2CC[C@]2(C)C(n3ccnn3)=CCC12` (some centres undefined), for which the IC50 turned out to be 377 nM. Molecule `C[C@]12CCC(=O)C=C1CCC1C2CC[C@]2(C)C(c3ccno3)=CCC12` (some centres undefined) yielded an IC50 of 1000 nM.

In the case of `CC(CCC(=O)OC1CC2CC=CC1C2)[C@H]1CCC2C3CC=C4C[C@@H](O)CC[C@]4(C)C3CCC21` (some centres undefined), the IC50 is 617 nM. Still for that read-out and setting: the value for `C[C@]12CC[C@H](O)CC1=CCC1C2CC[C@]2(C)C(n3ncnn3)=CCC12` (some centres undefined) was 1400 nM; that for `C[C@]12CC[C@H](O)CC1=CC[C@@H]1[C@@H]2CC[C@]2(C)C(c3cccnc3)=CC[C@@H]12` [ABIRATERONE] was 800 nM.

`C[C@]12CC[C@H](O)CC1=CCC1C2CC[C@]2(C)/C(=N/NC(N)=O)CCC12` (some centres undefined) [NRB 03731] showed an IC50 of 178 nM. Same read-out and setting: the value for `CCC(=O)O[C@H]1CC[C@H]2[C@@H]3CCC4=CC(=O)CC[C@]4(C)[C@H]3CC[C@]12C` [TESTOSTERONE PROPIONATE] was 56 nM.
